# In PMC5327638 (Theranostics, 2017):
# Columns and labels:
# [1] = test system: MDAMB231 X4 tumor-bearing Balb/c nude mice; experiment: Biodistribution by radiodetection; assay type: in vivo, mouse; settings: 24 h after i.v. 50 μg (10 MBq), ^111In
# Outline: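 Tracer was labelled with 111In alone or with 111In plus 165Ho, and 50 μg (10 MBq) was given i.v.; some mice had SPECT at 24 h first. Mice were killed at 24 h, and tissues were excised and weighed; dual-label samples were halved before weighing. Gamma counting used 245 keV for 60 s. cpm were converted to MBq, corrected for decay and counting efficiency. %ID/g = (MBq in tissue/injected dose ×100%)/tissue weight.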
# [2] = test system: MDAMB231 X4 tumor-bearing Balb/c nude mice; experiment: In vivo SPECT imaging in tumor-bearing mice; design: species or system mouse; settings: i.v., 50 μg, 10 MBq; 24 hrs post-injection; n=5
# [3] = biological target: chemokine receptor 4 (CXCR4), MDAMB231 X4 cells (Homo sapiens, UniProt P61073); experiment: Fluorescence flow cytometry saturation binding
# Outline: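 Trypsinised cells (300000 per aliquot) were exposed to tracer at 0–1000 nM in 0.1% BSA/PBS for 1 hr at 4 °C, washed three times and resuspended. Flow cytometry used a 635 nm laser with a […] filter. Mean fluorescence counts gave saturation curves. Triplicates, total n=6.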
# Sequence of chemokine receptor 4 (CXCR4), MDAMB231 X4 cells (P61073 whole entry): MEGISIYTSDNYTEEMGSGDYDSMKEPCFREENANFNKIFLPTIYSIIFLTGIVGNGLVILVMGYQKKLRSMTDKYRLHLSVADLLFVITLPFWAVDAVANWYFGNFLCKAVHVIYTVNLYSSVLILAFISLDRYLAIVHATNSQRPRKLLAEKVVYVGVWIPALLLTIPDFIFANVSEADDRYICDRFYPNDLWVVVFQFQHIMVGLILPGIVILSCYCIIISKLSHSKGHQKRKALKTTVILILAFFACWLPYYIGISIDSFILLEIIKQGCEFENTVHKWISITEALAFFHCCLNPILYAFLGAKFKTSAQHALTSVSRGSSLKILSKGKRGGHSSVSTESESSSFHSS
smiles,measurement,setting,value
"CC(=O)N[C@@H](CCCNC(=N)N)C(=O)N[C@@H](CCCNC(=N)N)C(=O)N[C@@H](Cc1ccc2ccccc2c1)C(=O)N[C@H]1CSSC[C@@H](C(=O)N[C@@H](CCCNC(=N)N)C(N)=O)NC(=O)[C@H](CCCNC(N)=O)NC(=O)[C@H](CCCNC(=N)N)NC(=O)[C@H](Cc2ccc(O)cc2)NC(=O)[C@@H]2CCCN2C(=O)[C@@H](CCCCNC(=O)CCCNC(=O)[C@H](CCCCNC(=O)CCCCCN2C(=CC=CC=CC3=[N+](CCCCS(=O)(=O)O)c4ccc(S(=O)(=O)[O-])cc4C3(C)C)C(C)(C)c3cc(S(=O)(=O)O)ccc32)NC(=O)CN(CCN(CC(=O)O)CC(=O)O)CCN(CC(=O)O)CC(=O)O)NC(=O)[C@H](CCCNC(=N)N)NC(=O)[C@H](CCCNC(N)=O)NC(=O)[C@H](Cc2ccc(O)cc2)NC1=O (single isomer, unassigned) [^111In(^165Ho)-hybrid-Cy5-Ac-TZ14011, metal not drawn]","tumor to muscle ratio (T/M), radiodetection",[1]; n=3-5,4.38 ± 1.51
"CC(=O)N[C@@H](CCCNC(=N)N)C(=O)N[C@@H](CCCNC(=N)N)C(=O)N[C@@H](Cc1ccc2ccccc2c1)C(=O)N[C@H]1CSSC[C@@H](C(=O)N[C@@H](CCCNC(=N)N)C(N)=O)NC(=O)[C@H](CCCNC(N)=O)NC(=O)[C@H](CCCNC(=N)N)NC(=O)[C@H](Cc2ccc(O)cc2)NC(=O)[C@@H]2CCCN2C(=O)[C@@H](CCCCNC(=O)CCCNC(=O)[C@H](CCCCNC(=O)CCCCCN2C(=CC=CC=CC3=[N+](CCCCS(=O)(=O)O)c4ccc(S(=O)(=O)[O-])cc4C3(C)C)C(C)(C)c3cc(S(=O)(=O)O)ccc32)NC(=O)CN(CCN(CC(=O)O)CC(=O)O)CCN(CC(=O)O)CC(=O)O)NC(=O)[C@H](CCCNC(=N)N)NC(=O)[C@H](CCCNC(N)=O)NC(=O)[C@H](Cc2ccc(O)cc2)NC1=O (single isomer, unassigned) [^111In-hybrid-Cy5-Ac-TZ14011, metal not drawn]",uptake on SPECT images,[2],high uptake in the liver and kidneys as well as in the tumor
same,"uptake in tumor exceeding uptake in muscle, factor",[1],6
"CC(=O)N[C@@H](CCCNC(=N)N)C(=O)N[C@@H](CCCNC(=N)N)C(=O)N[C@@H](Cc1ccc2ccccc2c1)C(=O)N[C@H]1CSSC[C@@H](C(=O)N[C@@H](CCCNC(=N)N)C(N)=O)NC(=O)[C@H](CCCNC(N)=O)NC(=O)[C@H](CCCNC(=N)N)NC(=O)[C@H](Cc2ccc(O)cc2)NC(=O)[C@@H]2CCCN2C(=O)[C@@H](CCCCNC(=O)CCCNC(=O)[C@H](CCCCNC(=O)CCCCCN2C(=CC=CC=CC3=[N+](CCCCS(=O)(=O)O)c4ccc(S(=O)(=O)[O-])cc4C3(C)C)C(C)(C)c3cc(S(=O)(=O)O)ccc32)NC(=O)CN(CCN(CC(=O)O)CC(=O)O)CCN(CC(=O)O)CC(=O)O)NC(=O)[C@H](CCCNC(=N)N)NC(=O)[C@H](CCCNC(N)=O)NC(=O)[C@H](Cc2ccc(O)cc2)NC1=O (single isomer, unassigned) [hybrid-Cy5-Ac-TZ14011]",Kd,[3],0.245 ± 0.065 µM
same,"maximum signal intensity, flow cytometry","[3]; Cy5, saturation binding, n=6",1100 fluorescence counts
